The source made the active and inactive calls. The rule behind the calls is not given here.
Tests used:
[1] = Selectivity index, ratio of CC50 for […] OR6 cells to ED50 for HCV
How it was run: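 SI was calculated as CC₅₀ (WST-1 viability of OR6 cells, 72 h) divided by EC₅₀ (HCV replicon Renilla luciferase inhibition, 72 h).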

[2] = Cytotoxicity against […] OR6 cells after 72 hrs by WST1 assay; format: cell-based
How it was run: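 OR6 cells were seeded at 1 × 10³ per well in triplicate and treated at three or four concentrations for 72 h. Viability was read by WST-1 proliferation assay, and CC₅₀ was determined.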

[3] = system: Hepatitis C virus; test: Antiviral activity against HCV infected in […] OR6 cells assessed as inhibition of viral RNA replication after 72 hrs by luciferase reporter gene assay; format: functional, Hepacivirus hominis; details: for EC50: OR6, 72 h, read-out: ED50 (the source's name)
How it was run: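 OR6 cells carry genome-length HCV RNA with a Renilla luciferase reporter. Cells were plated at 2 × 10⁴ per well, at least in triplicate, and cultured 24 h. They were then exposed to compound for 72 h, lysed in Renilla lysis reagent, and luciferase activity was read. The top test concentration was set from prior WST-1 viability at about 80% relative activity.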

[4] = molecular target: T1, Peroxisome proliferator-activated receptor alpha (Homo sapiens) (UniProt Q07869); test: Antagonist activity at human PPARalpha assessed as effect on TIPP-703-induced activity at 10 uM
T1 sequence (whole entry): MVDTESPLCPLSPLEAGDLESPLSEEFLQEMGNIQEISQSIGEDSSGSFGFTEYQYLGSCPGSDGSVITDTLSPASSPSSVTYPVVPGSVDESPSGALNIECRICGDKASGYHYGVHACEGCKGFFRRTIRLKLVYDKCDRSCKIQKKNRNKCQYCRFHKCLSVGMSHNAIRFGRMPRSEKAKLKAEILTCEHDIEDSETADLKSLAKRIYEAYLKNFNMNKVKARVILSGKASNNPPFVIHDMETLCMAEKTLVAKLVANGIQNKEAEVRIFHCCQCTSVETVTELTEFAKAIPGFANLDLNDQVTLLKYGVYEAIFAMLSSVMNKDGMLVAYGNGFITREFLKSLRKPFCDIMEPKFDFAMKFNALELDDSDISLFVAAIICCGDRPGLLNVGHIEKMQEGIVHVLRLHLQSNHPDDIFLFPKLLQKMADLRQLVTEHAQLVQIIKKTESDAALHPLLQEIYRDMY
How it was run: (§1)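 Antagonism was measured against stimulation by the hPPAR-pan agonist, with test compound co-applied and the result expressed as % inhibition.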

[5] = molecular target: T2, Peroxisome proliferator-activated receptor delta (Homo sapiens, UniProt Q03181); test: Antagonist activity at human PPARdelta assessed as effect on TIPP-703-induced activity; how it was run: as §1
T2 sequence (Q03181 whole entry): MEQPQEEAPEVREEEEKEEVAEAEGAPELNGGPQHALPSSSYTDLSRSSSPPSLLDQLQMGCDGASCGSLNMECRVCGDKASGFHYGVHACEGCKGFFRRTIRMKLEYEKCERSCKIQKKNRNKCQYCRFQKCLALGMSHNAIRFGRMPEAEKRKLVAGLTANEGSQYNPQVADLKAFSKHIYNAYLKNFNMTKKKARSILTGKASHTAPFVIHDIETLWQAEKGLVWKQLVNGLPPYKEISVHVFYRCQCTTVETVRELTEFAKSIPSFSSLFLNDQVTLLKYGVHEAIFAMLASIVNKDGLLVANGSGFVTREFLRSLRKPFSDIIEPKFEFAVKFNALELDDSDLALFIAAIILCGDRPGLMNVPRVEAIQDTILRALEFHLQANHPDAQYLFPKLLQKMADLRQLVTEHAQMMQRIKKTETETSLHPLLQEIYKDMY

[6] = species on record: Homo sapiens; test: Selectivity ratio of human PPARdelta to human PPARalpha
[7] = molecular target: T3, Peroxisome proliferator-activated receptor delta (Homo sapiens) (UniProt Q03181); test: Antagonist activity at human PPARdelta assessed as effect on TIPP-703-induced activity at 10 uM
T3 sequence (whole entry): T2 sequence (Q03181 whole entry)
How it was run: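 Antagonism measured as % inhibition of hPPARδ activity stimulated by a co-added hPPAR pan-agonist held at a fixed level of […].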

Row | SMILES | Selectivity Index [1] | CC50 at 72 h [2] [nM] | EC50 [3] [nM] | inhibition [4] [%] | IC50 ([5]; read-out: IC50) [nM] | ED50 ([3]; Hepacivirus hominis) | IC50 [5] | also measured
1 | CCCCOc1ccc(-c2ccc(C(=O)O)cc2F)cc1CNC(=O)c1ccc(C(F)(F)F)cc1 | 2.1 | 8100 | 3900 | 25.4 | 100 |  |  | 
2 | CCCCOc1ccc(-c2ccc(C(=O)O)cc2C)cc1CNC(=O)c1ccc(C(F)(F)F)cc1 | 11 | 2500 | 220 | 12.6 | 19 |  |  | Selectivity ratio [6]: 1000; inhibition ([3]; Hepacivirus hominis): Dose-dependent effect
3 | CCCCCOc1ccc(-c2ccc(C(=O)O)cc2C)cc1CNC(=O)c1ccc(C(F)(F)F)cc1F | 5 | 2700 | 530 | 23.3 | 92 |  |  | 
4 | CCOc1ccc(-c2ccc(C(=O)O)cc2C)cc1CNC(=O)c1ccc(C(F)(F)F)cc1F | 10 | 3900 | 390 | 49.5 | 28 |  |  | 
5 | CCCCOc1ccc(-c2ccc(C)c(C(=O)O)c2)cc1CNC(=O)c1ccc(C(F)(F)F)cc1 |  |  |  |  |  | inactive | Not Active | 
6 | CCCCOc1ccc(-c2ccc(C(=O)O)o2)cc1CNC(=O)c1ccc(C(F)(F)F)cc1 |  |  |  |  |  | inactive | Not Active | 
7 | COC(=O)c1sccc1S(=O)(=O)Nc1ccc(Nc2ccccc2)cc1OC |  |  |  |  |  |  |  | Activity ([3]; Hepacivirus hominis): inactive
8 | CCCCOc1ccc(-c2ccc(C(=O)O)nc2)cc1CNC(=O)c1ccc(C(F)(F)F)cc1 |  |  |  |  |  | inactive | Not Active | 
9 | CCCCOc1ccc(-c2ccc(C(=O)O)cc2Cl)cc1CNC(=O)c1ccc(C(F)(F)F)cc1 | 1.8 | 3200 | 1800 | 30.7 | 13 |  |  | 
10 | NC(=O)c1ncn([C@@H]2O[C@H](CO)[C@@H](O)[C@H]2O)n1 [RIBAVIRIN] | 18 | 100000 | 5600 |  |  |  |  | inhibition [7]: inactive
11 | CCCCOc1ccc(-c2cc(C(=O)O)ccc2C)cc1CNC(=O)c1ccc(C(F)(F)F)cc1 |  |  |  |  |  | inactive | Not Active | 
12 | CCCCOc1ccc(-c2ccc(C(=O)O)cn2)cc1CNC(=O)c1ccc(C(F)(F)F)cc1 |  |  |  |  |  | inactive | Not Active | 
13 | O=C(Nc1ccncc1)c1cc([N+](=O)[O-])ccc1Cl | 0.55 | 2700 | 4900 | 31.8 | > 10000 |  |  | 
14 | CCCOc1ccc(-c2ccc(C(=O)O)cc2C)cc1CNC(=O)c1ccc(C(F)(F)F)cc1F | 11 | 2200 | 220 | 49.5 | 29 |  |  | 
